hIAP inh: blocks human intestinal alkaline phosphatase; P09923; purified IAP, CDP-Star luminescence, 30 min; inhibition, % at 10 µM; 0.12% of 330,000 active; AID 2544;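 active = inhibition reaching a set limit with compound at 10 µM in the primary screen, cut at about 35% in these data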
Target sequence (P09923 whole entry, looked up): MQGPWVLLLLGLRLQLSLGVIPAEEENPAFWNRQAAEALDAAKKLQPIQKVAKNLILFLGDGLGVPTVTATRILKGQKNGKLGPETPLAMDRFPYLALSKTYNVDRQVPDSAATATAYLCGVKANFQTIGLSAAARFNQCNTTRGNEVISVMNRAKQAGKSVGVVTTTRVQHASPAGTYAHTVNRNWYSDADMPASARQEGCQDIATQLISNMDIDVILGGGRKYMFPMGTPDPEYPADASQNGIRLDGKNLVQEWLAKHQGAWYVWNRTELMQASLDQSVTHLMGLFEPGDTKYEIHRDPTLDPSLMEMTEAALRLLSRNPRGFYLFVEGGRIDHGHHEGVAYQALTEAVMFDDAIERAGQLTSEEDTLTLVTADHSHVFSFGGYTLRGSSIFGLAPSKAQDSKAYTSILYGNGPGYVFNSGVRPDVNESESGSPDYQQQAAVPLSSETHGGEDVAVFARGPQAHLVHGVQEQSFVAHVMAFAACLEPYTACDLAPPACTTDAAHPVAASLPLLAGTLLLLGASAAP
hIAP activ: human IAP activation; AID 2524; P09923; 0.16% of 330,000 active; purified human IAP, CDP-Star luminescence, 30 min; active compounds read high; 1 = vehicle-only enzyme, 0 = enzyme-free background; activation factor at 10 µM;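 active = activation factor of the enzyme at least 2-fold when tested at 20 µM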
mIAP act: increases mouse intestinal alkaline phosphatase activity; activation factor at 10 µM; 0.24% of 330,000 active; muIAP, CDP-Star luminescence, 30 min; active compounds read high; 1 = vehicle-only enzyme signal, 0 = enzyme-free wells;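 active = activation factor of at least 2 at 20 µM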
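System: Mouse IAP enzyme | Also added: CDP-Star substrate | Dosing: Compounds dispensed in DMSO | Schedule: 30 min enzyme-substrate-compound incubation at room temperature | Technique: Chemiluminescence readout | Control set: DMSO-only wells and no-enzyme negative control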
mIAP inh: mouse IAP inhibition. purified mouse IAP, CDP-Star luminescence, 30 min. inhibition, % at 10 µM. 0.2% of 330,000 active;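 active = inhibition of at least 40% at 10 µM in the primary screen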
bIAP activator: intestinal alkaline phosphatase (bovine) activation. 0.17% of 200,000 active. AID 1016. activation factor at 20 µM. purified bovine IAP, CDP-star luminescence, 30 min; active compounds read high; fold of DMSO-control signal, blank-subtracted;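 active = activation factor of 2 or more at 20 µM, a signal rise over negative controls twice the positive control's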
bIAP inh: blocks bovine intestinal alkaline phosphatase activity; 190,000 tested, under 10 active; purified bovine IAP, CDP-star luminescence, 30 min; inhibition, % at 20 µM;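 active = over 50% inhibition of intestinal alkaline phosphatase at 20 µM in the single-dose screen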
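Assay system – bovine IAP enzyme · Quantity – bovine IAP at 1/65,000,000 final dilution · Detection – CDP-star luminescence signal · Times – 30 min reaction at room temperature · Also added – CDP-star substrate at 30 µM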
hIAP act conf: human IAP activation confirmation; activation (%Activity, negative = activation), % at 8.3 µM; 10% of 880 active; shares compounds with hIAP activ; purified IAP, CDP-Star luminescence, 30 min; active compounds read low;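 active = at least twofold enzyme activation in any of six single-dose repeats, which the averaged readout prints as negative percent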
mIAP inh confirm: mouse IAP inhibition confirmation. purified mouse IAP, CDP-Star luminescence, 30 min. inhibition, % at 10 µM. 4.7% of 11,000 active. shares compounds with mIAP inh. AID 434971;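 active = inhibition of at least 40% at 10 µM in either of the two replicates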
Large screens that a line does not name were inactive (follow-up assays come after a bar, where shown). Only some compounds are listed: those with a hit (about 0.72% of all), similar ones and a draw of the others.

CCN(CC)c1ccc(/C=C2/C(=O)NC(=O)N(CC3CCCO3)C2=O)cc1 (stereo not drawn)	none
CCN(CC)c1ccc(/C=C2\C(=O)NC(=O)N(Cc3ccco3)C2=O)cc1	mIAP inh 49 | mIAP inh confirm 53
NS(=O)(=O)c1ccc(-c2ccc(C=C3C(=O)NC(=S)NC3=O)o2)cc1	mIAP inh 78 (no result: bIAP activator, bIAP inh) | mIAP inh confirm 72
CNS(=O)(=O)c1ccc(-c2ccc(C=C3C(=O)NC(=O)NC3=O)o2)cc1	none (no result: bIAP activator, bIAP inh)
CC(C)(C)c1cc(C=C(C#N)C#N)cc(C(C)(C)C)c1O	none (no result: bIAP activator, bIAP inh)
O=C(Nc1cccc(Cl)c1)OC1CN2CCC1CC2 (stereo not drawn)	mIAP act 4.4 (no result: bIAP activator, bIAP inh)
NS(=O)(=O)c1ccc(-c2ccc(C=C3C(=O)NC(=O)NC3=O)o2)cc1	mIAP inh 64 (no result: bIAP activator, bIAP inh)
COC(=O)Cn1cc(/C=C2\C(=O)NC(=O)N(c3ccccc3)C2=O)c2ccccc21	hIAP inh 37 (no result: bIAP activator, bIAP inh) | hIAP act conf inactive
Cc1cccc(NC(=O)CN2CCN(C(=O)COc3cccc(Br)c3)CC2)c1C	none (no result: bIAP activator, bIAP inh)
COc1ccc(-n2c(O)c(/C=C3\C=Nc4ccc(Br)cc43)c(=O)[nH]c2=O)c(OC)c1	none (no result: bIAP activator, bIAP inh)
COC(=O)CSC1=NP(=S)(SCC(=O)OC)N2CCCC2=C1C#N (stereo not drawn)	none
O=C1NC(=S)NC(=O)C1=Cc1ccc(Br)s1	mIAP inh 60 (no result: bIAP activator, bIAP inh) | mIAP inh confirm 76
O=P(O)(O)/C=C(\Cl)c1ccccc1	none
O=C1NC(=O)N(CCNc2ncc(C(F)(F)F)cc2Cl)C(=O)C1Cc1ccc(Cl)cc1 (stereo not drawn)	none
CC(C)(Cl)[N+](=O)[O-]	none (no result: bIAP activator, bIAP inh)
CNC(C(=O)c1ccccc1)C(OC(C)=O)c1cccc([N+](=O)[O-])c1 (stereo not drawn)	none (no result: bIAP activator, bIAP inh)
COC(=O)C1=C(c2c(C)noc2C)C[C@@H]2CC[C@H]1N2C(=O)NC1CCCCC1	none (no result: bIAP activator, bIAP inh)
Cc1ccc(/C=C2/C(=O)NC(=O)N(C)C2=O)cc1	none
O=C1NC(=O)N(c2ccccc2)C(=O)/C1=C\c1ccc([N+](=O)[O-])s1	mIAP inh 41 (no result: bIAP activator, bIAP inh) | mIAP inh confirm 53
CN1C(=O)NC(=O)/C(=C/c2ccc([N+](=O)[O-])o2)C1=O	mIAP inh 42 (no result: bIAP activator, bIAP inh) | mIAP inh confirm 42
O=C1NC(=O)N(Cc2ccc(F)cc2)C(=O)/C1=C\C=C\c1ccco1	mIAP inh 59 (no result: bIAP activator, bIAP inh) | mIAP inh confirm 61
CN1C(=O)NC(=O)/C(=C/c2ccc([N+](=O)[O-])s2)C1=O	mIAP inh 46 (no result: bIAP activator, bIAP inh) | mIAP inh confirm 45
O=C(O)Cn1cc(/C=C2\C(=O)NC(=O)N(Cc3ccco3)C2=O)c2ccccc21	mIAP inh 57 | mIAP inh confirm 58
O=C1NC(=O)N(Cc2ccccc2)C(=O)/C1=C\c1ccco1	none
Cc1ccc(CN2C3CCCC2CC(NC(=S)NCc2ccccc2)C3)cc1 (stereo not drawn)	mIAP act 4.5, bIAP activator 4.2 | mIAP inh confirm inactive
CCN1C(=O)C(=Cc2ccc(C)s2)C(=O)N(CC)C1=S	none
COc1ccc(OC)c(N2C(=O)NC(=O)/C(=C\c3ccc([N+](=O)[O-])s3)C2=O)c1	none
CN1C(=O)C(=Cc2ccc(N3CCCCCC3)o2)C(=O)N(C)C1=S	mIAP inh 43
CN(C)P(=O)(CCl)Nc1ccccc1 (stereo not drawn)	none
Cc1cc(OCC(=O)N2CCC(C(=O)O)(c3ccccc3)CC2)c2c(C)cc(=O)oc2c1	none (no result: bIAP activator, bIAP inh)
CN1C(=O)NC(=O)/C(=C\c2ccc([N+](=O)[O-])o2)C1=O	mIAP inh 44 | mIAP inh confirm 56
N#CC(C#N)=Cc1ccc(O)c(O)c1	mIAP inh 46 (no result: bIAP activator, bIAP inh) | mIAP inh confirm 66
Nc1ncc([N+](=O)[O-])s1	mIAP inh 43 (no result: bIAP activator, bIAP inh)
O=C1NC(=O)N(c2ccccc2)C(=O)/C1=C\c1ccc([N+](=O)[O-])o1	mIAP inh 47 (no result: bIAP activator, bIAP inh) | mIAP inh confirm 59

Assay outcomes as filed in PubChem BioAssay.
